As usually defined, the EC50 is the concentration at which the effect is half-maximal. By Emax is commonly meant the maximal effect, on the per cent scale that the assay sets.

Holding throughout (type): cell-based
The target in experiment [1] is Metabotropic glutamate receptor 2 (Rattus norvegicus, UniProt P31421). Briefly: Positive allosteric modulation of rat mGlu2 receptor expressed in HEK293 cells coexpressing GIRK assessed as thallium influx in presence of EC20 glutamate by CODA-RET assay. The essentials:
(§1)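 HEK293/GIRK thallium flux assay in cells expressing only mGlu2 or only mGlu4. Concentration-response measured against a fixed EC20 glutamate level. Potency (EC50), Hill slope and efficacy (% of the response to saturating glutamate) come from a single experiment run in triplicate.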

Experiment [2] concerns the target Metabotropic glutamate receptor 2 (Rattus norvegicus) (UniProt P31421). Briefly: Positive allosteric modulation of rat mGlu2 receptor expressed in HEK293 cells coexpressing GIRK assessed as thallium influx by CODA-RET assay relative to glutamate. To be noted: filed as positive allosteric modulator. The essentials:
as §1

For experiment [3], the target named is Metabotropic glutamate receptor 4 (Rattus norvegicus, UniProt P31423). Briefly: Positive allosteric modulation of rat mGlu4 receptor expressed in HEK293 cells coexpressing GIRK assessed as thallium influx in presence of EC20 glutamate by CODA-RET assay. The procedure, abridged: as §1
Metabotropic glutamate receptor 4, sequence (P31423 whole entry): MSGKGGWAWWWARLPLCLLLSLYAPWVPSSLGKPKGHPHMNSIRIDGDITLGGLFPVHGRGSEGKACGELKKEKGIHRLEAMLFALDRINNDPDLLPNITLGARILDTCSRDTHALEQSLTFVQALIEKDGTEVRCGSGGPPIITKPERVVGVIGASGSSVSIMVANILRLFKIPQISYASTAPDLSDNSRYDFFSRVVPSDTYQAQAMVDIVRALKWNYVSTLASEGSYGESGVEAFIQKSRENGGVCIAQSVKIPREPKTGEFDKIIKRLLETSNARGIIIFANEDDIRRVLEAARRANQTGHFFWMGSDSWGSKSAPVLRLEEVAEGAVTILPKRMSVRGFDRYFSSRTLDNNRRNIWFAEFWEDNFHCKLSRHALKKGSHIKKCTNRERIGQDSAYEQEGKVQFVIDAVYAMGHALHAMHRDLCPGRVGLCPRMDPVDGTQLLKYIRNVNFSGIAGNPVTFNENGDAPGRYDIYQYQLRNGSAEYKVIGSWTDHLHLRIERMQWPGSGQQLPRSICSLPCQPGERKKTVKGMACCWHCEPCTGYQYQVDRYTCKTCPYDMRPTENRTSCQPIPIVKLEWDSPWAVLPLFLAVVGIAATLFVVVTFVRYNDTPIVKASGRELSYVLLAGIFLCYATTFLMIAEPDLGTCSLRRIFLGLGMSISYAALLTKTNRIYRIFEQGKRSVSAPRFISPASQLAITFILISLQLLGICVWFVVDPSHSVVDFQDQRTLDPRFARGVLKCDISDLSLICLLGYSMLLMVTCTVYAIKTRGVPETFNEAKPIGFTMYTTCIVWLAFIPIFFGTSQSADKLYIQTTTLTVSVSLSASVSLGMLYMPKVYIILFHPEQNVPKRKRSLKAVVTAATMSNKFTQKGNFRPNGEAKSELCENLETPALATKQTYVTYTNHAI
The test system of a further experiment is HEK293. Briefly: Positive allosteric modulation of rat mGlu2/mGlu4 receptor expressed in HEK293 cells coexpressing GIRK assessed as thallium influx by CODA-RET assay relative to glutamate. To be noted: filed as positive allosteric modulator. The essentials:
(§2)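 HEK293 cells co-expressing mGlu2, mGlu4 and GIRK channels; thallium flux read-out. Test compound concentration-response in the presence of a fixed EC20 glutamate concentration. Gives EC50, Hill slope and maximal response as % of a saturating glutamate concentration. N=3 experiments, each in triplicate.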

Experiment [4] has as its target Metabotropic glutamate receptor 4 (Rattus norvegicus) (UniProt P31423). Briefly: Positive allosteric modulation of rat mGlu4 receptor expressed in HEK293 cells coexpressing GIRK assessed as thallium influx by CODA-RET assay relative to glutamate. To be noted: filed as positive allosteric modulator. The procedure, abridged:
as §1

Experiment [5] in a line: Positive allosteric modulation of rat mGlu2/mGlu4 receptor expressed in HEK293 cells coexpressing GIRK assessed as thallium influx in presence of EC20 glutamate by CODA-RET assay. The procedure, abridged: as §2

Metabotropic glutamate receptor 2, sequence (P31421 whole entry): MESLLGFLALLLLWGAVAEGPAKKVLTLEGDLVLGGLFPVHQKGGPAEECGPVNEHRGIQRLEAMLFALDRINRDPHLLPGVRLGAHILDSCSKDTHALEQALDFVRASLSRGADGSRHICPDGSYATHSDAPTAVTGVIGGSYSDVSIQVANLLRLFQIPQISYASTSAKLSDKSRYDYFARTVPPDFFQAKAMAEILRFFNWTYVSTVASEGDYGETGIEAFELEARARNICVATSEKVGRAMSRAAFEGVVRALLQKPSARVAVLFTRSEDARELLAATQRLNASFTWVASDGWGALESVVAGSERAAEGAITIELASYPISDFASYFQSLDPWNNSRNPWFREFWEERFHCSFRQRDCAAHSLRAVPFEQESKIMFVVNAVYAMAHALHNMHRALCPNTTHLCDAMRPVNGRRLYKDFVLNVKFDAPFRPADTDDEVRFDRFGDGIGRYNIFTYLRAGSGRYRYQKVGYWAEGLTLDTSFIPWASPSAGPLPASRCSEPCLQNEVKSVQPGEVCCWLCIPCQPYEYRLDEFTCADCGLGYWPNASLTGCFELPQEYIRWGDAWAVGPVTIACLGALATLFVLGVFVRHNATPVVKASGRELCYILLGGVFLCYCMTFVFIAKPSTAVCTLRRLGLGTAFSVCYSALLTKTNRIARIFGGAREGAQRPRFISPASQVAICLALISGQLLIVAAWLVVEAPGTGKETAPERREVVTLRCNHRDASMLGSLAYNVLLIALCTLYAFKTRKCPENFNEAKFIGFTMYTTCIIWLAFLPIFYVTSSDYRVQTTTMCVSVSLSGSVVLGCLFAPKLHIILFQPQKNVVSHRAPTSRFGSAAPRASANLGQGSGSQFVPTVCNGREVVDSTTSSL
Metabotropic glutamate receptor 2 (Rattus norvegicus), sequence (P31421 19-872 limits assumed): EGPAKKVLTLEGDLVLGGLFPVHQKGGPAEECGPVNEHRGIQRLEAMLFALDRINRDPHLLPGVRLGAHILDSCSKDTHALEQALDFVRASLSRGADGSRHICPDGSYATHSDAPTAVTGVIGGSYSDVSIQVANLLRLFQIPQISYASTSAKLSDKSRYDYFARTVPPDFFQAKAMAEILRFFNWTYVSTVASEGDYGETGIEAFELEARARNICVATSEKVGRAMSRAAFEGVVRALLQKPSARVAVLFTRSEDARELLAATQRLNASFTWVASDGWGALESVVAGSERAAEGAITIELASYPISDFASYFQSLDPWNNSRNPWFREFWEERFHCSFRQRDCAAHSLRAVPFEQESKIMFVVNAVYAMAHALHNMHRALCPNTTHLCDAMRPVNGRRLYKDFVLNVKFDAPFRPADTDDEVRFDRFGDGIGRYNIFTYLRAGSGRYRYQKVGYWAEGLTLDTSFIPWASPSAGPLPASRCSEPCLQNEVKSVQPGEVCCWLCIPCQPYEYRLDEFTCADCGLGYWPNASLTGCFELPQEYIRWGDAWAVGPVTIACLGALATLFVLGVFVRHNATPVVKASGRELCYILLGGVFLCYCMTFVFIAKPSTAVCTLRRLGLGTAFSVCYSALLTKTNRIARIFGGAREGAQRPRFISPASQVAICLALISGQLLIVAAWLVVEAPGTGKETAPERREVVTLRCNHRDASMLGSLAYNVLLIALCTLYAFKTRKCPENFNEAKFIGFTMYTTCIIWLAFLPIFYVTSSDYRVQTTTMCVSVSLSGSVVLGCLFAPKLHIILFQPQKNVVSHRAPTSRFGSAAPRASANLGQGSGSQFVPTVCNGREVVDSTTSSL
Metabotropic glutamate receptor 4 (Rattus norvegicus), sequence (P31423 whole entry): as the sequence (P31423 whole entry) above

For the molecule `COc1cc(NC(=O)c2ccccn2)ccc1NC(=O)c1ccc(NC(=O)COCC(=O)NCCCCCCCCNC(=O)COc2ccc(-c3cccc(COc4cc5c(c(C)c4C)C(=O)C(C4CCCC4)C5)c3)cc2C(=O)O)cc1Cl` (stereo not given), the results for the concentration for a half-maximal effect (EC50) in experiment [1], in experiment [3] and in experiment [5] were 94 nM, 32 nM and 371 nM, respectively. Besides, the maximum response (Emax) is 97% in experiment [2], 83% in the experiment with HEK293 and 52% in experiment [4].

Turning to `COc1cc(NC(=O)c2ccccn2)ccc1NC(=O)c1ccccc1Cl`, the EC50 in experiment [3] was determined as 34 nM; in experiment [5] it was 2760 nM. Further, the Emax stood at 42% with HEK293 and 94.4% in experiment [4].

Turning to `Cc1c(OCc2cccc(-c3cccc(C(=O)O)c3)c2)cc2c(c1C)C(=O)C(C1CCCC1)C2` (stereo not given), the EC50 in experiment [1] was found to be 69 nM. Also, the maximal response (Emax) in experiment [2] is 118%.

With `COc1cc(NC(=O)c2ccccn2)ccc1NC(=O)c1ccc(NC(=O)COCC(=O)NCCCCCNC(=O)COc2ccc(-c3cccc(COc4cc5c(c(C)c4C)C(=O)C(C4CCCC4)C5)c3)cc2C(=O)O)cc1Cl` (stereo not given), the EC50 in experiment [1] came to 92 nM; in experiment [3], 35 nM; in experiment [5], 128 nM. Further, the maximal response (Emax) in experiment [2] is 102%; with HEK293, 89%; in experiment [4] it was 110%.

As to `COc1cc(NC(=O)c2ccccn2)ccc1NC(=O)c1ccc(NC(=O)COCC(=O)NCCCCNC(=O)COc2ccc(-c3cccc(COc4cc5c(c(C)c4C)C(=O)C(C4CCCC4)C5)c3)cc2C(=O)O)cc1Cl` (stereo not given), the concentration giving a half-maximal response (EC50) worked out at 98 nM in experiment [1], 33 nM in experiment [3] and 150 nM in experiment [5]. For the same molecule, the Emax is 98% in experiment [2], 88% in the experiment on HEK293 and 113% in experiment [4].

Regarding `COc1cc(NC(=O)c2ccccn2)ccc1NC(=O)c1ccc(NC(=O)COCC(=O)NCCCCCCCCCCNC(=O)COc2ccc(-c3cccc(COc4cc5c(c(C)c4C)C(=O)C(C4CCCC4)C5)c3)cc2C(=O)O)cc1Cl` (stereo not given), the half-maximal effective concentration (EC50) in experiment [1] is 134 nM; in experiment [3] it was > 10000 nM; in experiment [5], 350 nM. The Emax in experiment [2] was determined as 102%; in the experiment with HEK293, 86%; in experiment [4], 41%.

Turning to `COc1cc(NC(=O)c2ccccn2)ccc1NC(=O)c1ccc(NC(=O)COCC(=O)NCCNC(=O)COc2ccc(-c3cccc(COc4cc5c(c(C)c4C)C(=O)C(C4CCCC4)C5)c3)cc2C(=O)O)cc1Cl` (stereo not given), the EC50 in experiment [1] is 281 nM; in experiment [3] it was 657 nM; in experiment [5] it was 463 nM. The Emax in experiment [2] came out at 92%; in the experiment on HEK293 it was 70%; in experiment [4], 104%.

Regarding `COc1ccc(-c2cccc(COc3cc4c(c(C)c3C)C(=O)C(C3CCCC3)C4)c2)cc1C(=O)O` (stereo not given), the concentration for a half-maximal effect (EC50) in experiment [1] came out at 84.3 nM; in experiment [5], 300 nM. Further, the maximum response (Emax) in experiment [2] worked out at 88.2%; with HEK293, 64.5%.

For `COc1cc(NC(=O)c2ccccn2)ccc1NC(=O)c1ccc(NC(=O)COCC(=O)NCCCCCCNC(=O)COc2ccc(-c3cccc(COc4cc5c(c(C)c4C)C(=O)C(C4CCCC4)C5)c3)cc2C(=O)O)cc1Cl` (stereo not given), the 50% effective concentration (EC50) in experiment [1] was 62 nM; in experiment [3] it was 32 nM; in experiment [5] it was 680 nM. In addition, the Emax in experiment [2] was found to be 102%; with HEK293, 101%; in experiment [4], 106%.

Consider `COc1cc(NC(=O)c2ccccn2)ccc1NC(=O)c1ccc(NC(=O)COCC(=O)NCCCCCCCNC(=O)COc2ccc(-c3cccc(COc4cc5c(c(C)c4C)C(=O)C(C4CCCC4)C5)c3)cc2C(=O)O)cc1Cl` (stereo not given), for which the figures for the concentration giving a half-maximal response (EC50) in experiment [1], in experiment [3] and in experiment [5] were 122 nM, 30 nM and 524 nM, respectively. The maximal effect (Emax) in experiment [2] turned out to be 101%; in the experiment with HEK293, 86%; in experiment [4], 85%.

Regarding `COc1cc(NC(=O)c2ccccn2)ccc1NC(=O)c1ccc(NC(=O)COCC(=O)NCCCCCCCCCCCCNC(=O)COc2ccc(-c3cccc(COc4cc5c(c(C)c4C)C(=O)C(C4CCCC4)C5)c3)cc2C(=O)O)cc1Cl` (stereo not given), the 50% effective concentration (EC50) in experiment [1] is 1180 nM; in experiment [3], > 10000 nM; in experiment [5], 2070 nM. The Emax in experiment [2] worked out at 102%; with HEK293, 71%; in experiment [4] it was 45%.

Turning to `COc1cc(NC(=O)c2ccccn2)ccc1NC(=O)c1ccc(NC(=O)COCC(=O)NCCCNC(=O)COc2ccc(-c3cccc(COc4cc5c(c(C)c4C)C(=O)C(C4CCCC4)C5)c3)cc2C(=O)O)cc1Cl` (stereo not given), the figures for the EC50 in experiment [1], in experiment [3] and in experiment [5] were 54 nM, 38 nM and 90 nM, respectively. The Emax was determined as 100% in experiment [2] and 114% in experiment [4].

As to `Cc1c(OCc2cccc(-c3ccc(O)c(C(=O)O)c3)c2)cc2c(c1C)C(=O)C(C1CCCC1)C2` (stereo not given), the half-maximal effective concentration (EC50) in experiment [1] amounted to 62 nM. Besides, in experiment [2], the Emax is 113%.
